According to ChEMBL document CHEMBL3244040, “Synthesis and topical antiinflammatory properties of 17,21-bis(acetyloxy)-6beta,9-difluoro-11beta-hydroxypregna-1,4-diene-3,20-dione and related 2-halogenated compounds” (J Med Chem, 1977):
Active and inactive are the calls of the source. The calls are words filed in the database; no cut-off is given here.

How the values were obtained:
[1] = test system: Rattus norvegicus; assay: Mineralocorticoid activity in rat assessed as sodium retention up to 1 mg/kg, sc; assay type: ADME, organism-based; design: dose 1 mg/kg, route subcutaneous; conditions: in vivo
[2] = test system: Rattus norvegicus; assay: Antiinflammatory activity in po dosed rat assessed as inhibition of cotton pellet-induced granuloma weight administered bid for 7 days; assay type: functional, organism-based
Summary of the method: (§1)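 Rat cotton-pellet granuloma test; compounds suspended in 0.5% carboxymethylcellulose in water given orally daily for seven consecutive days, doses up to 12.5 mg/kg die; at least eight rats per dose. Granuloma and thymus weights expressed as mg/100 g body weight. ED30 (30% inhibition) from log dose–response least-squares regression with 95% confidence limits, or extrapolated from eye-fit plots.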

[3] = test system: Rattus norvegicus; assay: Thymolytic activity in rat assessed as inhibition of thymus weight administered topically measured per pellet; assay type: organism-based; conditions: in vivo, topical_or_ocular
Summary of the method: (§2)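 Cotton-pellet granuloma test in rats; compounds suspended in 0.5% aqueous carboxymethylcellulose applied directly to the pellets, doses up to 40 µg/pellet; at least eight rats per dose. Granuloma and thymus weights converted to mg/100 g body weight. ED30 (30% inhibition) derived from log dose–response least-squares lines with 95% confidence limits, or approximated from eye-fit linear plots.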

[4] = test system: Rattus norvegicus; assay: Thymolytic activity in po dosed rat assessed as inhibition of thymus weight administered bid for 7 days; assay type: organism-based; conditions: in vivo, 168 h; summary of the method: as §1
[5] = test system: Rattus norvegicus; assay: Antiinflammatory activity in rat assessed as inhibition of cotton pellet-induced granuloma weight administered topically measured per pellet; assay type: functional; summary of the method: as §2

## CC(=O)OCC(=O)[C@@]1(OC(C)=O)CC[C@H]2[C@@H]3C[C@@H](F)C4=CC(=O)C(Br)=C[C@]4(C)[C@@]3(F)[C@@H](O)C[C@@]21C [HALOPREDONE ACETATE]
[1]
  Activity: Non-toxic
[2]
  Activity: inactive
[3]
  ED30: > 1000 µg
[4]
  Activity: Non-toxic
[5]
  ED30: 0.01 µg

## CC(=O)OCC(=O)[C@@]1(OC(C)=O)CC[C@H]2[C@@H]3C[C@H](F)C4=CC(=O)C(Br)=C[C@]4(C)[C@@]3(F)[C@@H](O)C[C@@]21C
[2]
  Activity: inactive
[3]
  ED30: > 40 µg
[4]
  Activity: Non-toxic
[5]
  ED30: >40 µg

## C[C@]12C=C(Br)C(=O)C=C1[C@H](F)C[C@H]1[C@@H]3CC[C@](O)(C(=O)CO)[C@@]3(C)C[C@H](O)[C@@]12F
[3]
  ED30: > 40 µg
[5]
  ED30: >40 µg

## CC(=O)OCC(=O)[C@@]1(O)CC[C@H]2[C@@H]3C[C@H](F)C4=CC(=O)C=C[C@]4(C)[C@@]3(F)[C@@H](O)C[C@@]21C
[3]
  ED30: 20 µg
[5]
  ED30: 40 µg

## CC(=O)OCC(=O)[C@@]1(OC(C)=O)CC[C@H]2[C@@H]3C[C@H](F)C4=CC(=O)C=C[C@]4(C)[C@@]3(F)[C@@H](O)C[C@@]21C
[2]
  Activity: inactive
[3]
  ED30: 5 µg
[4]
  Activity: Non-toxic
[5]
  ED30: 0.1 µg

## CC(=O)OCC(=O)[C@@]1(OC(C)=O)CC[C@H]2[C@@H]3C[C@@H](F)C4=CC(=O)C(Cl)=C[C@]4(C)[C@@]3(F)[C@@H](O)C[C@@]21C
[2]
  Activity: inactive
[3]
  ED30: > 40 µg
[4]
  Activity: Non-toxic
[5]
  ED30: 0.45 µg

## CC(=O)OCC(=O)[C@@]1(OC(C)=O)CC[C@H]2[C@@H]3C[C@H](F)C4=CC(=O)C(Cl)=C[C@]4(C)[C@@]3(F)[C@@H](O)C[C@@]21C
[2]
  Activity: inactive
[3]
  ED30: 40 µg
[4]
  Activity: Non-toxic
[5]
  ED30: >40 µg

## CC(=O)OCC(=O)[C@@]1(O)CC[C@H]2[C@@H]3C[C@@H](F)C4=CC(=O)C(Cl)=C[C@]4(C)[C@@]3(F)[C@@H](O)C[C@@]21C
[3]
  ED30: > 40 µg
[5]
  ED30: 9 µg

## CC1(C)O[C@@H]2C[C@H]3[C@@H]4C[C@H](F)C5=CC(=O)C=C[C@]5(C)[C@@]4(F)[C@@H](O)C[C@]3(C)[C@]2(C(=O)CO)O1 [FLUOCINOLONE ACETONIDE]
[3]
  ED30: 5 µg
[5]
  ED30: 1.02 µg

## C[C@]12C=CC(=O)C=C1[C@H](F)C[C@H]1[C@@H]3CC[C@](O)(C(=O)CO)[C@@]3(C)C[C@H](O)[C@@]12F
[3]
  ED30: > 40 µg
[5]
  ED30: >40 µg

## C[C@]12C=CC(=O)C=C1[C@@H](F)C[C@H]1[C@@H]3CC[C@](O)(C(=O)CO)[C@@]3(C)C[C@H](O)[C@@]12F
[3]
  ED30: 20 µg
[5]
  ED30: 40 µg

## C[C@]12C=C(Cl)C(=O)C=C1[C@H](F)C[C@H]1[C@@H]3CC[C@](O)(C(=O)CO)[C@@]3(C)C[C@H](O)[C@@]12F
[3]
  ED30: > 40 µg
[5]
  ED30: >40 µg

## CC(=O)OCC(=O)[C@@]1(O)CC[C@H]2[C@@H]3C[C@@H](F)C4=CC(=O)C(Br)=C[C@]4(C)[C@@]3(F)[C@@H](O)C[C@@]21C
[3]
  ED30: > 40 µg
[5]
  ED30: 40 µg

## CC(=O)OCC(=O)[C@@]1(OC(C)=O)CC[C@H]2[C@@H]3C[C@@H](F)C4=CC(=O)C=C[C@]4(C)[C@@]3(F)[C@@H](O)C[C@@]21C
[3]
  ED30: > 40 µg
[4]
  Activity: Non-toxic
[5]
  ED30: 40 µg

## CC(=O)OCC(=O)[C@@]1(O)CC[C@H]2[C@@H]3C[C@@H](F)C4=CC(=O)C=C[C@]4(C)[C@@]3(F)[C@@H](O)C[C@@]21C
[3]
  ED30: > 40 µg
[5]
  ED30: >40 µg
